Key:
[1] = target: T1, Cholecystokinin receptor type A (Rattus norvegicus, UniProt P30551); assay: Half-maximal inhibition of [125I]CCK-33 binding to cholecystokinin A receptor from rat pancreatic tissue
T1 sequence (P30551 whole entry): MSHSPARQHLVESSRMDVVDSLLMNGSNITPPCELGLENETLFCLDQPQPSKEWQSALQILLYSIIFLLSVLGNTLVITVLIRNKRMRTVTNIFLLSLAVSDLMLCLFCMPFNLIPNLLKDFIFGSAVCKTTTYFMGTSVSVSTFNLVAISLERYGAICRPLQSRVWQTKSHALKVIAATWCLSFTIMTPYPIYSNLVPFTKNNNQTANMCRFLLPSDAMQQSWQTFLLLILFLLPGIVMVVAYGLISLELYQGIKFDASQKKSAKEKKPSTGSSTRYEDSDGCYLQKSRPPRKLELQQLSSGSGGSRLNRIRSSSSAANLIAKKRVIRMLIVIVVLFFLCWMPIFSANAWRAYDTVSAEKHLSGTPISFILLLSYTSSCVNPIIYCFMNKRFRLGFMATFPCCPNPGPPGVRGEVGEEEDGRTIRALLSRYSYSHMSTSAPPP

[2] = test system: Mus musculus; assay: Ability to antagonize CCK-8 inhibition of charcoal meal gastric emptying in mice, after oral administration; assay type: functional; details: Stomach
Method in brief: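 Mice dosed orally with test compound at one or more dose levels (N ≥ 10/dose) 1 h before CCK-8 (80 μg/kg, sc). CCK-8 given 5 min before a charcoal meal. Gastric emptying measured 5 min after the meal.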

[3] = Ratio of IC50 CCK(pancreas)/ IC50BZD (brain); assay type: functional
[4] = target: GABA-A receptor; anion channel; assay: Inhibition of [3H]flunitrazepam binding to GABA-A benzodiazepine receptor of guinea brain; parameters: species or system Cavia porcellus
[5] = target: T1, Cholecystokinin receptor type A; assay: Half-maximal inhibition of [125I]CCK-8 binding to cholecystokinin receptor from rat pancreatic tissue
[6] = target: GABA-A receptor; anion channel; assay: Inhibition of [3H]diazepam binding to GABA-A benzodiazepine receptor of rat brain
[7] = Ratio of IC50 CCK (pancreas)/ IC50 BZD (brain); assay type: functional

CN1C(=O)C(NC(=O)c2ccc(C(C)(C)C)cc2)N=C(c2ccccc2F)c2ccccc21 (configuration not stated)
IC50 [1]: 100 nM

CCCCCc1ccc(C(=O)NC2N=C(c3ccccc3)c3ccccc3NC2=O)cc1 (configuration not stated)
IC50 [1]: 27000 nM

CN1C(=O)[C@H](NC(=O)c2cc3ccccc3[nH]2)N=C(c2ccccc2)c2ccccc21
ED50 [2]: 0.4 mg/kg

CN1C(=O)[C@H](N)N=C(c2ccccc2)c2ccccc21
IC50 [1]: > 100000 nM | Ratio [3]: >11 | IC50 [4]: 8500 nM

CN1C(=O)C(NC(=O)c2cccc(I)c2)N=C(c2ccccc2F)c2ccccc21 (configuration not stated)
IC50 [1]: 0.75 nM

O=C(NC1N=C(c2ccccc2)c2ccccc2NC1=O)c1cccc(Cl)c1 (configuration not stated)
IC50 [1]: 81 nM

O=C(NC1N=C(c2ccccc2)c2ccccc2NC1=O)c1ccc(Cl)c(Cl)c1 (configuration not stated)
IC50 [1]: 29 nM

CSc1ccc(C(=O)NC2N=C(c3ccccc3)c3ccccc3NC2=O)cc1 (configuration not stated)
IC50 [1]: 220 nM

NC1N=C(c2ccccc2F)c2ccccc2NC1=O (configuration not stated)
IC50 [1]: > 100000 nM

CN1C(=O)[C@H](NC(=O)c2ccc(Br)cc2)N=C(c2ccccc2)c2ccccc21
Ratio [3]: 0.05 | IC50 [4]: 15000 nM

O=C(NC1N=C(c2ccccc2)c2ccccc2NC1=O)c1ccc(Cl)cc1 (configuration not stated)
IC50 [1]: 41 nM

O=C(NC1N=C(c2ccccc2F)c2ccccc2NC1=O)c1cc2ccccc2o1 (configuration not stated)
IC50 [1]: 9 nM

O=C(/C=C/c1ccccc1)NC1N=C(c2ccccc2F)c2ccccc2NC1=O (configuration not stated)
IC50 [1]: 11 nM

CN1C(=O)[C@@H](NC(=O)/C=C/c2ccccc2)N=C(c2ccccc2)c2ccccc21
IC50 [5]: 0.3 nM

CCCc1ccc(C(=O)NC2N=C(c3ccccc3)c3ccccc3NC2=O)cc1 (configuration not stated)
IC50 [1]: 3600 nM

O=C(O)CN1C(=O)C(NC(=O)c2cc3ccccc3[nH]2)N=C(c2ccccc2)c2ccccc21 (configuration not stated)
IC50 [1]: 1.4 nM | ED50 [2]: 0.5 mg/kg

CC1(C(=O)NC2N=C(c3ccccc3F)c3ccccc3NC2=O)C=Cc2ccccc21 (configuration not stated)
IC50 [1]: 22 nM

Cn1c(C(=O)NC2N=C(c3ccccc3F)c3ccccc3NC2=O)cc2ccccc21 (configuration not stated)
IC50 [1]: 4.7 nM

O=C(NC1N=C(c2ccccc2)c2ccccc2NC1=O)c1cc2ccccc2[nH]1 (configuration not stated)
IC50 [1]: 4.7 nM | IC50 [6]: > 100000 nM | ED50 [2]: 0.4 mg/kg | Ratio [7]: <4.7e-05

CN1C(=O)C(NC(=O)c2cc3ccccc3n2C)N=C(c2ccccc2)c2ccccc21 (configuration not stated)
IC50 [1]: 1.4 nM | IC50 [4]: > 100000 nM | ED50 [2]: 1.9 mg/kg

CN1C(=O)C(NC(=O)[C@@H](Cc2ccccc2)NC(=O)OC(C)(C)C)N=C(c2ccccc2)c2ccccc21 (some centres not stated)
IC50 [1]: 700 nM

CC(C)CCC(=O)N[C@H]1N=C(c2ccccc2)c2ccccc2N(C)C1=O
IC50 [5]: 780 nM

CN1C(=O)C(NC(=O)[C@H](Cc2ccccc2)NC(=O)OC(C)(C)C)N=C(c2ccccc2F)c2ccccc21 (some centres not stated)
IC50 [5]: 340 nM

CN1C(=O)C(NC(=O)c2cc3ccccc3[nH]2)N=C(c2ccccc2)c2ccccc21 (configuration not stated)
ED50 [2]: 0.08 mg/kg

O=C(Cc1cccc2sccc12)NC1N=C(c2ccccc2F)c2ccccc2NC1=O (configuration not stated)
IC50 [1]: 1000 nM

CN1C(=O)[C@@H](NC(=O)c2ccc(C(F)(F)F)cc2)N=C(c2ccccc2F)c2ccccc21
IC50 [1]: 11 nM

CCOC(=O)CN1C(=O)C(NC=O)N=C(c2ccccc2)c2ccccc21 (configuration not stated)
IC50 [5]: > 100000 nM

O=C(NC1N=C(c2ccccc2F)c2ccccc2N(C(=O)c2ccc(Cl)cc2)C1=O)c1ccc(Cl)cc1 (configuration not stated)
IC50 [1]: 18 nM

CN1C(=O)C(NC(=O)c2ccc(C(F)(F)F)cc2)N=C(c2ccccc2F)c2ccccc21 (configuration not stated)
IC50 [1]: 20 nM

CCCCCc1ccc(C(=O)N[C@H]2N=C(c3ccccc3F)c3ccccc3N(C)C2=O)cc1
IC50 [1]: 690 nM

O=C(NC1N=C(c2ccccc2)c2ccccc2NC1=O)c1ccc(C(F)(F)F)cc1 (configuration not stated)
IC50 [1]: 240 nM

CN1C(=O)C(NC(=O)c2ccc(Cl)cc2N)N=C(c2ccccc2)c2ccccc21 (configuration not stated)
IC50 [5]: 9 nM

CN(C)c1ccc(C(=O)NC2N=C(c3ccccc3F)c3ccccc3NC2=O)cc1 (configuration not stated)
IC50 [1]: 270 nM

O=C(NC1N=C(c2ccccc2F)c2ccccc2NC1=O)c1cc2ccccc2[nH]1 (configuration not stated)
IC50 [1]: 2.1 nM

O=C(NC1N=C(c2ccccc2)c2ccccc2NC1=O)c1cnccn1 (configuration not stated)
IC50 [1]: > 10000 nM

CN1C(=O)[C@@H](NC(=O)c2ccc(I)cc2)N=C(c2ccccc2F)c2ccccc21
IC50 [1]: 0.8 nM

CN1C(=O)[C@@H](NC(=O)c2ccc(Br)cc2)N=C(c2ccccc2F)c2ccccc21
IC50 [1]: 0.8 nM

O=C(NC1N=C(c2ccccc2)c2ccccc2NC1=O)c1ccccc1Cl (configuration not stated)
IC50 [1]: 7500 nM

CN1C(=O)[C@H](NC(=O)[C@H](N)Cc2ccccc2)N=C(c2ccccc2)c2ccccc21
IC50 [1]: 100000 nM

O=C(O)CN1C(=O)C(NC(=O)c2cc3ccccc3[nH]2)N=C(c2ccccc2F)c2ccccc21 (configuration not stated)
IC50 [1]: 1.5 nM

O=C(NC1N=C(c2ccccc2)c2ccccc2NC1=O)c1ccc2ccccc2c1 (configuration not stated)
IC50 [1]: 20 nM

O=C(NC1N=C(c2ccccc2F)c2ccccc2NC1=O)c1c(F)c(F)c(F)c(F)c1F (configuration not stated)
IC50 [1]: > 10000 nM

CN1C(=O)C(N(C)C(=O)c2ccccc2Cl)N=C(c2ccccc2)c2ccccc21 (configuration not stated)
IC50 [1]: 58000 nM

CCCCCc1ccc(C(=O)NC2N=C(c3ccccc3F)c3ccccc3N(C)C2=O)cc1 (configuration not stated)
IC50 [1]: 1100 nM

CN1C(=O)CN=C(c2ccccc2)c2ccccc21
IC50 [1]: 24600 nM | IC50 [6]: 65 nM | Ratio [3]: 378

COc1ccc2[nH]c(C(=O)NC3N=C(c4ccccc4F)c4ccccc4NC3=O)cc2c1 (configuration not stated)
IC50 [1]: 200 nM

CN1C(=O)[C@@H](NC(=O)[C@H](N)Cc2ccccc2)N=C(c2ccccc2)c2ccccc21
IC50 [1]: 1900 nM

O=C(NC1N=C(c2ccccc2F)c2ccccc2NC1=O)c1ccsc1 (configuration not stated)
IC50 [1]: 150 nM

N[C@H](Cc1ccccc1)C(=O)NC1N=C(c2ccccc2)c2ccccc2NC1=O (some centres not stated)
IC50 [1]: 3100 nM

CCOC(=O)CN1C(=O)C(NC(=O)c2ccc(Cl)cc2)N=C(c2ccccc2F)c2ccccc21 (configuration not stated)
IC50 [1]: 110 nM

CC(C)(C)OC(=O)N[C@H](Cc1c[nH]c2ccccc12)C(=O)NC1N=C(c2ccccc2)c2ccccc2NC1=O (some centres not stated)
IC50 [1]: 6000 nM

CN1C(=O)C(NC(=O)c2cc3ccccc3[nH]2)N=C(c2ccccc2F)c2ccccc21 (configuration not stated)
IC50 [1]: 1.4 nM

O=C(NC1N=C(c2ccccc2F)c2ccccc2NC1=O)c1cc2cc(Cl)ccc2[nH]1 (configuration not stated)
IC50 [1]: 71 nM

O=C(NC1N=C(c2ccccc2F)c2ccccc2NC1=O)c1cc2cc(O)ccc2[nH]1 (configuration not stated)
IC50 [1]: 71 nM

O=C(NC1N=C(c2ccccc2F)c2ccccc2NC1=O)c1cc2cc(Br)ccc2[nH]1 (configuration not stated)
IC50 [1]: 120 nM

O=C(NC1N=C(c2ccccc2F)c2ccccc2NC1=O)c1ccc(Cl)cc1 (configuration not stated)
IC50 [1]: 6 nM | ED50 [2]: 1.4 mg/kg

O=C(NC1N=C(c2ccccc2)c2ccccc2NC1=O)c1ccc(F)cc1 (configuration not stated)
IC50 [1]: 480 nM

CN1C(=O)C(NC(=O)c2ccccc2Cl)N=C(c2ccccc2)c2ccccc21 (configuration not stated)
IC50 [1]: 3400 nM

O=C(NC1N=C(c2ccccc2F)c2ccccc2NC1=O)c1ccc[nH]1 (configuration not stated)
IC50 [1]: 110 nM

CN1C(=O)[C@@H](NC(=O)c2cc3ccccc3[nH]2)N=C(c2ccccc2)c2ccccc21 [DEVAZEPIDE]
ED50 [2]: 0.04 mg/kg

N#Cc1ccc(C(=O)NC2N=C(c3ccccc3)c3ccccc3NC2=O)cc1 (configuration not stated)
IC50 [1]: 730 nM

CCOC(=O)CN1C(=O)C(NC(=O)c2ccccc2Cl)N=C(c2ccccc2F)c2ccccc21 (configuration not stated)
IC50 [5]: > 30000 nM

CN1C(=O)[C@@H](NC(=O)c2cc3ccccc3[nH]2)N=C(c2ccccc2F)c2ccccc21
IC50 [1]: 6 nM

NC1N=C(c2ccccc2)c2ccccc2NC1=O (configuration not stated)
IC50 [1]: > 100000 nM

CN1C(=O)[C@H](NC(=O)C2CCCCC2)N=C(c2ccccc2)c2ccccc21
IC50 [5]: > 10000 nM

O=C1Nc2ccccc2C(c2ccccc2F)=NC1NC(=O)C(O)c1ccccc1 (configuration not stated)
IC50 [1]: 100000 nM

COc1ccc(C(=O)NC2N=C(c3ccccc3F)c3ccccc3NC2=O)cc1 (configuration not stated)
IC50 [1]: 96 nM

CC(C)(C)OC(=O)N[C@H](Cc1ccccc1)C(=O)NC1N=C(c2ccccc2)c2ccccc2NC1=O (some centres not stated)
IC50 [1]: 2700 nM

O=C1CN=C(c2ccccc2Cl)c2cc([N+](=O)[O-])ccc2N1 [CLONAZEPAM]
IC50 [1]: > 100000 nM | Ratio [3]: >58000

CN1C(=O)[C@@H](NC(=O)c2ccc(Br)cc2)N=C(c2ccccc2)c2ccccc21
IC50 [1]: 2.9 nM | Ratio [3]: <1e-05 | IC50 [4]: > 100000 nM | ED50 [2]: 0.4 mg/kg

O=C(NC1N=C(c2ccccc2)c2ccccc2NC1=O)c1ccc(O)cc1 (configuration not stated)
IC50 [1]: 1800 nM

O=C1Nc2ccccc2C(c2ccccc2)=NC1NCCc1c[nH]c2ccccc12 (configuration not stated)
IC50 [1]: 3000 nM

CN(C(=O)c1cc2ccccc2[nH]1)C1N=C(c2ccccc2)c2ccccc2NC1=O (configuration not stated)
IC50 [1]: 13000 nM

Cc1ccc(C(=O)NC2N=C(c3ccccc3F)c3ccccc3NC2=O)cc1 (configuration not stated)
IC50 [1]: 21 nM

CN1C(=O)CN=C(c2ccccc2F)c2ccccc21 [RO-054520]
IC50 [1]: 42000 nM | IC50 [6]: 24 nM | Ratio [3]: 1750

O=C(O)CN1C(=O)C(NC(=O)c2ccc(Cl)cc2)N=C(c2ccccc2F)c2ccccc21 (configuration not stated)
IC50 [1]: 32 nM

CN1C(=O)[C@@H](N)N=C(c2ccccc2)c2ccccc21
IC50 [4]: > 100000 nM

CN1C(=O)C(N)N=C(c2ccccc2F)c2ccccc21 (configuration not stated)
IC50 [5]: 57000 nM

CN1C(=O)C(NC(=O)c2ccc(Cl)cc2)N=C(c2ccccc2F)c2ccccc21 (configuration not stated)
IC50 [1]: 2.3 nM | ED50 [2]: 0.2 mg/kg

CC(=O)NC1N=C(c2ccccc2F)c2ccccc2NC1=O (configuration not stated)
IC50 [1]: 40000 nM

CN1C(=O)C(NC(=O)c2ccc(Cl)cc2)[N+]([O-])=C(c2ccccc2F)c2ccccc21 (configuration not stated)
IC50 [1]: 66 nM

O=C1Nc2ccccc2C(c2ccccc2F)=NC1NCc1cc2ccccc2[nH]1 (configuration not stated)
IC50 [1]: 87 nM

O=C(NC1N=C(c2ccccc2F)c2ccccc2NC1=O)c1ccc([N+](=O)[O-])cc1 (configuration not stated)
IC50 [1]: 110 nM

Source: ChEMBL document CHEMBL1124015, “Methods for drug discovery: development of potent, selective, orally effective cholecystokinin antagonists” (J Med Chem, 1988)
